MrgX1 antag: antagonists of human MrgX1 receptor | hit rate 1.3% among 310,000 | MRGX1-HEK293 calcium flux, Fluo-4, BAM8-22 antagonism; stronger effect = lower value | B-score at 10 µM;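 active = calcium-response B-score plate-corrected more than 3 library SD below zero, starting fluorescence within 5 deviations, no agonist response on first addition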;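 also: peak minus trough fluorescence over baseline after final BAM8-22 challenge near maximal dose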
Target sequence (Q96LB2 whole entry, looked up): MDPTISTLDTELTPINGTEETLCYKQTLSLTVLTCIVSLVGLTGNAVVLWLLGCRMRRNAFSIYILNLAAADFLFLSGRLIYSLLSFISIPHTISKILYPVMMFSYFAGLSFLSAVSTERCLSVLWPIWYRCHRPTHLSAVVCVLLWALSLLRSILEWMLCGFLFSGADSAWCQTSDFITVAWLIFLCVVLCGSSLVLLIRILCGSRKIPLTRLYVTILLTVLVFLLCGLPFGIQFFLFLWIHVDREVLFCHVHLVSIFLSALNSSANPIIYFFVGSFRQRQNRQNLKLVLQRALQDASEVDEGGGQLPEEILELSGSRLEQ
MrgX1 agonist: human MrgX1 receptor agonism, primary screen; Q96LB2; MrgX1-HEK293 cells, Fluo-4 calcium fluorescence, agonist mode; stronger effect = higher value; AID 588627; hit rate 0.44% among 310,000; B-score at 10 µM;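 active = calcium response B-score plate-corrected fluorescence ratio at least 3 library SD, with starting fluorescence B-score inside 5 SD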
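Material: MrgX1-expressing HEK293 cells; input: 15,000 cells per well; doses: test compound given as first of three sequential additions; schedule: overnight plating before 1 h dye loading; technique: Fluo-4 NW calcium-flux fluorescence, kinetic read; evaluation: baseline-normalised fluorescence change ratio, B-scored; control set: plate-wise positive and negative controls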
RGS4 inh: inhibitors of human RGS4; P49798; HEK293 M3R/RGS4 inducible, Fluo-4 calcium flux; stronger effect = higher value; triggered by carbachol at its EC20; B-score at 10 µM; hit rate 0.45% among 310,000; AID 463165;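 active = B-score, a plate-corrected calcium signal, over three deviations above library mean, with baseline fluorescence within five deviations of library mean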;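 also: RGS4 expression induced by doxycycline in cells with stable M3 receptor; B-score is computed from the integrated fluorescence ratio over baseline after carbachol; higher B-score means a larger calcium signal and so more RGS4 inhibition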
Target sequence (P49798 whole entry, looked up): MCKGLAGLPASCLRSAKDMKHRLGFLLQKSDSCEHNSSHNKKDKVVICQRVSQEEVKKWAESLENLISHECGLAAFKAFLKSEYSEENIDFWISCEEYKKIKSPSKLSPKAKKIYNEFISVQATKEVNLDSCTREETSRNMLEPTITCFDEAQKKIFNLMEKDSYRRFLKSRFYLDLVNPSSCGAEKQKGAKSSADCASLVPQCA
RGS4 act: potentiators or activators of RGS4 | B-score at 10 µM | AID 463111 | hit rate 0.92% among 310,000 | HEK293 M3R/inducible RGS4, carbachol calcium flux Fluo4; stronger effect = lower value;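 active = B-score of the integrated calcium signal more than 4 SD below the library mean, with starting fluorescence not abnormally high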;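 also: negative B-score means reduced calcium response which marks RGS4 activation or potentiation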
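Material: M3R-expressing HEK293 line, RGS4 induced by doxycycline | Schedule: Overnight RGS4 induction, 30 min dye load 37 °C, 20 min compound RT | Measured by: Fluo4 fluorescence kinetic imaging of calcium | Read-out: Integrated calcium ratio converted to B score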
MrgX1 allo act: human MrgX1 positive allosteric modulation, primary screen; Q96LB2; MrgX1-HEK293, Fluo-4 calcium flux, FDSS; stronger effect = higher value; B-score at 10 µM; hit rate 0.63% among 310,000;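 active = plate-corrected calcium response at least 3 library SD above typical, normal starting fluorescence, not activating the receptor alone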;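 also: compound read alongside a low EC10 to EC30 dose of BAM8-22 agonist; peak minus trough fluorescence over baseline measured at the second addition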
Each line names hits and unclear results; the compound was inactive in the other large screens; ! = not confirmed by another sample. Shown are actives, neighbours in structure and some others; about 3.5% of the full set was active somewhere.

O=C(Nc1cccn(Cc2c(Cl)cccc2Cl)c1=O)c1c(Cl)cccc1Cl	none
O=C(c1cc(-c2cccs2)nn1-c1ccccc1)N1CCN(S(=O)(=O)c2ccccc2)CC1	RGS4 act -7.2
CC1=C(C(=O)c2ccccc2)C(c2ccc(O)cc2)NC(=S)N1 (stereo unspecified)	none
Cc1onc(-c2c(F)cccc2Cl)c1C(=O)NC(C)c1ccccc1 (stereo unspecified)	none
CCOc1ccccc1N1CCN(C(=O)c2cc(-c3cc(OC)ccc3OC)nc3ccccc23)CC1	RGS4 act -7.4
Cc1c(Cl)cccc1NC(=S)N(Cc1cccnc1)Cc1ccccc1Cl	none
CC1(C)CC(=O)C([N+](=O)[O-])=C(NCCCC(=O)O)C1	MrgX1 antag -5.4
CCN1C(=O)/C(=C2\SC(=S)N(NC(=O)c3ccccc3O)C2=O)c2ccccc21	MrgX1 allo act 14.8
Cc1ccc(CNC(=O)C(c2ccccc2)c2ccccc2)cc1	none
CCOc1c(Br)cc(CNc2ccc3c(c2)OCCO3)cc1OC	none
COC(=O)c1cccc(C(=O)N2CCC(CO)(CCc3ccccc3)CC2)c1	none
CC(/C=N/NC(=O)c1ccc(Cn2cc([N+](=O)[O-])cn2)o1)=C\c1ccccc1	MrgX1 antag -5.4
CCC(C)(C)n1nnnc1C(c1ccc2ncccc2c1)N1CCN(Cc2ccc3c(c2)OCO3)CC1 (stereo unspecified)	none
Cc1ccc(-n2nc3c(=O)n(C(C)C(=O)NCCCc4ccccc4)nc(C)c3c2C)cc1 (stereo unspecified)	MrgX1 antag -4.5
N#C/C(=C(/O)c1ccc(F)cc1)c1nc2ccccc2s1	MrgX1 agonist 29
COc1ccc(-c2c(=O)n(OCc3ccccc3[N+](=O)[O-])c3ccccc3[n+]2[O-])c(OC)c1	none
CCOC(=O)C(NCCOC)(NC(C)=O)C(F)(F)F (stereo unspecified)	none
CC1=NN(c2ccc(C)cc2)C(=O)/C1=C\c1ccc(Br)s1	MrgX1 antag -6.5
CCCCc1nn2c(N)c(/C=C3\C=Nc4ccccc43)c(=O)nc2s1	none
COc1ccc(CC(=O)Nc2ccc(-c3cn4ccc(C)cc4n3)cc2)cc1	none
CCOC(=O)c1cnc2c(cnn2C)c1Oc1ccc(OC)cc1	none
Cc1ccnc(N/C=C(\C#N)c2nc(-c3cccc(Br)c3)cs2)c1	MrgX1 agonist 36
Cc1ccccc1NC(=O)c1c2c(nc3ccccc13)CCC2	none
Cc1ccc(CCN2CC(C(=O)NCCCOC(C)C)CC2=O)cc1 (stereo unspecified)	MrgX1 antag -4.5
C=C1CCN([C@H](C(=O)OCc2ccc(C)cc2)C(C)C)S(=O)(=O)c2ccccc21	none (no result: RGS4 inh, RGS4 act)
O=C(c1cc(-c2ccccn2)nc2ccc(Br)cc12)N1CCc2ccccc2C1	none (no result: MrgX1 antag, MrgX1 agonist, MrgX1 allo act)
O=C(N/C(=C\c1ccc(Br)cc1)C(=O)N1CCOCC1)c1ccc([N+](=O)[O-])cc1	none
COc1ccc(N2CC(C(=O)N/N=C/c3cccs3)CC2=O)cc1 (stereo unspecified)	MrgX1 antag -6.1
Cc1ccc(-c2cc(-c3ccccc3O)nc(N/N=C/c3cccnc3)n2)cc1	none
NC(=O)C1CCN(CC(=O)N2N=CCC2c2ccccc2)CC1 (stereo unspecified)	MrgX1 antag -5.8
CCCC(=O)Nc1cc(C(=O)N(C)CC(OC)OC)ccc1S(=O)(=O)c1ccc(C)cc1	none
Cc1ccc(Cl)cc1N1CCN(c2cccc[n+]2C)CC1	RGS4 act -7.3
CCOC(=O)C1=NN(C(=O)c2ccc(C)cc2)C(O)(c2ccc(Cl)cc2)C1 (stereo unspecified)	MrgX1 agonist 53.6, RGS4 act -9.33
Cc1ccc(-n2c(O)c(/C=N/n3cnnc3)c3ccccc3c2=O)cc1	MrgX1 allo act 9.4!
Cn1c2ccccc2c(=O)c2c(=O)n(-c3ccccc3)c(C3CCCCC3)nc21	none
COC(=O)c1c(NC(=O)Cc2ccccc2)sc(C)c1C	none
COc1ccc(NC(=O)C/C(C)=N/NC(=O)C(=O)NC2CCCCC2)c(OC)c1	MrgX1 allo act 9.21
Cc1ccc(Nc2nnc(SCC(=O)c3ccc(Br)s3)s2)c(C)c1	none
CCOC(=O)c1ccc(NC(=O)N2CCN(c3ccccn3)CC2)cc1	RGS4 act -7.14
CCC1CCCCN1S(=O)(=O)c1ccc([N+](=O)[O-])cc1 (stereo unspecified)	RGS4 act -7.4
COc1ccc(NC(=O)NC2(C(=O)N3CCN(C)CC3)CCCCC2)cc1	none
CC(C)Oc1ccc(S(=O)(=O)N2CCOCC2)cc1NC(=O)Cc1c(F)cccc1Cl	none
COc1ccc(CCNC(=O)c2ccc3c(c2)NC(=O)C(CSCc2cc(C)ccc2C)N3)cc1OC (stereo unspecified)	MrgX1 agonist 28
N#CC1=C(N)OC2=C(CC/C2=C\c2ccccc2)C1c1ccccc1 (stereo unspecified)	MrgX1 agonist 140
c1ccc(Nc2ncnc3sc4c(c23)CCC4)cc1	none
O=C(Cn1ccnc1[N+](=O)[O-])NCc1ccccc1	RGS4 act -7.65
C/C(CCN1CCc2nc(-c3ccccc3)c(-c3ccccc3)cc2C1)=N\O[C@@H](C)c1cn([C@H](CO)Cc2ccccc2)nn1	RGS4 act -8.92
CC(NC(=O)C1CCC(CNc2c(N3CCCCC3)c(=O)c2=O)CC1)c1ccccc1 (stereo unspecified)	none
O=C1NN(c2ccc(Br)cc2)C(=O)/C1=C\c1ccc(O)cc1O	none
Cc1cccc(C(=O)Oc2ccc(/C=N/O)cc2)c1	MrgX1 allo act 7.66
COc1ccc(C2=CC(c3sccc3C)n3nnnc3N2)cc1 (stereo unspecified)	none
CCCc1cc(O)c2c(C)cc(=O)oc2c1	MrgX1 agonist 31
O=C(/C=C/c1ccccc1Cl)Nc1ccc(-c2nnc3n2CCCCC3)cc1	RGS4 act -8.1
O=C(/C=C/c1ccccc1)Nc1cccc(C(=O)O)c1	MrgX1 antag -5.64
CCCOc1ccc(N)cc1N	MrgX1 antag -6.68
O=[N+]([O-])c1ccccc1S(=O)(=O)Nc1nc2ccccc2s1	none
CC(C)(C)c1ccc(SCCc2ccccn2)cc1	none
O=C(CN1C(=O)COc2ccccc21)NC1CCCC1	none
O=C1N=C(N2CCOCC2)S/C1=C/c1ccc(-c2ccccc2Cl)o1	none
O=C1NC(=S)N/C1=C/c1cc([N+](=O)[O-])ccc1O	MrgX1 allo act 12.4
Clc1ccc(OCCCN2CCCC2)cc1Cl	none
N#C/C(=C/c1ccc(N2CCCCC2)o1)C(=O)Nc1ccc(Cl)cc1	MrgX1 antag -7.8
COc1ccc(N(CCC(=O)O)S(=O)(=O)c2ccc(C)cc2C)cc1	none
